Screening results as filed in PubChem.
Diaphorase inh – diaphorase inhibition or chemical oxidation counter-screen | diaphorase resazurin-to-resorufin fluorescence, NADH, 16 min; bacterial (C. kluyveri) enzyme, not human | inhibition, % at 20 µM | actives 0.69% (n = 190,000) | AID 1217;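 active = primary screen inhibition at 20 µM above a set limit, cut at about 50% in these data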;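 also: plate controls were DMSO with full reaction for no effect and wells lacking NADH for full effect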
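material = Clostridium kluyveri diaphorase enzyme | amount = 0.14 U/mL diaphorase, enzyme working solution | schedule = incubation 16 min, room temperature | detection = fluorescence of resorufin formed from resazurin, Ex 544/Em 590 nm | benchmarks = positive control minus NADH, DMSO neutral control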
ATG4B inh – blocks human ATG4B protease cleavage of LC3 substrate; actives 0.51% (n = 340,000); AID 504462; ATG4B cleavage of LC3-PLA2, NBD-HPC fluorescence, 1 h; Q9Y4P1; inhibition, % at 8.33 µM; in the data active = inhibition above about 40%
HKDC1 inh – blocks human hexokinase HKDC1 activity; Q2TB90; recombinant HKDC1, G6PDH/diaphorase resazurin coupled fluorescence; inhibition, % at 20 µM; actives 0.16% (n = 340,000); AID 493160;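 active = inhibition above about 35% when tested at 20 µM, limit read from the data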;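 also: plate controls were DMSO wells with enzyme for no effect and DMSO wells lacking enzyme for full effect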
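Test system: HK5 enzyme. Quantity: 5 µg/mL HK5 final. Reagent: glucose and ATP substrates. Schedule: 90 min reaction incubation at room temperature, dark. Technique: resazurin-to-resorufin fluorescence via G6PDH and diaphorase coupling, 525/613 nm. Control set: DMSO wells with and without enzyme mix.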
Diaph act CS – diaphorase activation or chemical reduction counter-screen; Diaphorase/resazurin coupled assay, resorufin fluorescence, 16 min; stronger effect = higher value; 1 = vehicle wells, 0 = NADH-free wells; activation factor at 20 µM; actives 0.005% (n = 190,000);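 active = diaphorase activity raised at least twofold by the compound at 20 µM; inactive = activation factor below 2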
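Assay system: Purified diaphorase enzyme from Clostridium kluyveri | Amount: Enzyme 0.07 U/mL final | Dosing: Compound 20 µM once, DMSO 1% | Timing: 16 min reaction at room temperature | Detection: Fluorescence, excitation 544 nm and emission 590 nm | Evaluation: Higher resorufin formation from activation or reduction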
CTSL1 counter – counter-screen for PFM18AAP inhibitors: inhibitors of F. hepatica cathepsin L1. actives 0.49% (n = 300,000). AID 1906. inhibition, % at 5.96 µM. recombinant F. hepatica cathepsin L1, Z-Leu-Arg-MCA fluorescence;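 active = inhibition above the mean of all tested compounds plus 3 SD, set per screening campaign, cut at about 17% in these data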;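 also: 0% = plate median of test compound wells and 100% = 1 µM Z-Phe-Ala-diazomethylketone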
* marks the source's active call; other numbers are inactive results; x = no result given. A selection: hits, their analogues and other compounds. The true share with any hit is near 1.4%.

SMILES | Diaphorase inh | ATG4B inh | HKDC1 inh | Diaph act CS | CTSL1 counter
CCCn1cc(CN2CCC(n3nccc3NC(=O)c3ccc4c(c3)OCO4)CC2)c(C)n1 | x | -5.4 | -5.0 | x | 2.0
O=C(c1cc(-c2cccnc2)nc2ccc(Br)cc12)N1CCN(c2ncccn2)CC1 | 17.4 | -0.9 | -0.9 | 0.8 | 0.8
Cc1cc(C(C)(C)C)cc(S(=O)(=O)Nc2cccc(C(=O)O)c2)c1C | 10.1 | -2.3 | -6.6 | 0.9 | 0.1
CN(C)c1ccc(N=Cc2nc(-c3ccccc3)oc2OC(=O)c2ccccc2)cc1 | 8.7 | -3.4 | -9.6 | 0.9 | 8.1
Cc1cc2nc3ccc(=[N+](C)C)cc-3sc2cc1N | x | 11.8 | 46.9* | x | x
COc1ccccc1CNC(=O)C/C(C)=N/NC(=O)COc1ccc(C)cc1Br | 13.4 | -11.2 | -5.7 | 0.9 | -2.6
COc1ccccc1CNC(=O)[C@H](C)NC(=O)C1CCN(C(=O)[C@@H](N)CC(C)C)CC1 | x | -2.9 | -3.5 | x | -5.4
O=C(NCCO)Nc1ccc2nsnc2c1 | 14.8 | 7.2 | -6.5 | 0.9 | -0.7
O=C(C(Cl)Cl)N1CCN(Cc2ccc3c(c2)OCO3)CC1 | x | -0.5 | -1.8 | x | -10.1
Cc1cc(C)c2c(c1)/C(=c1/sc3n(c1=O)CN(c1ccccc1)CN=3)C(=O)N2 | x | 1.0 | -0.6 | x | 2.0
CCCN(C(=O)CCSc1ccc(F)cc1)c1c(N)n(Cc2ccccc2)c(=O)[nH]c1=O | x | -3.5 | -2.2 | x | 3.1
O=C(Cc1ccc([N+](=O)[O-])cc1)OCc1c(F)cccc1Cl | x | -0.6 | 3.3 | x | -3.6
O=C(COc1ccc(Cl)cc1Cl)Nn1c(=S)[nH]c2ncccc2c1=O | 50.4* | 8.2 | -22.1 | 0.5 | -1.5
CCOc1ccc(S(=O)(=O)NCCC(=O)NCC(c2ccc(OC)cc2)N2CCCCC2)cc1 (stereo not given) | x | -11.1 | -6.6 | x | 1.1
CCOc1ccc(CN(C)C(=O)[C@H](C)NC(=O)c2ccco2)cc1OC | x | 0.6 | -4.5 | x | -0.9
CCC(C)NC(=S)NNC(=O)c1ccncc1 (stereo not given) | -11.4 | 1.2 | -4.3 | 1.1 | 20.2*
O=C(COc1cccnc1[N+](=O)[O-])N1CCN(C(=O)c2ccco2)CC1 | 58.9* | 0.2 | 4.7 | 0.4 | -3.9
COc1ccc2oc(=N)c(C(=O)Nc3ccccc3)cc2c1 | 16.0 | -12.3 | -3.0 | 0.8 | -1.5
CCC(C)c1ccccc1O (stereo not given) | x | 5.5 | -1.2 | x | x
O=C(OCC(=O)N1CCN(C(=O)c2ccco2)CC1)c1cc(-c2ccc(Cl)c(Cl)c2Cl)nc2ccccc12 | 14.1 | 2.6 | 13.4 | 0.9 | -16.7
Cc1occc1-c1nnc(SCC(=O)Nc2ccccn2)o1 | 1.8 | -1.4 | -2.8 | 1 | -1.5
CCOC(=O)C1=C(C)NC(=O)NC1c1c(C)nn(-c2ccccc2)c1Cl (stereo not given) | 52.1* | 2.0 | 24.3 | 0.5 | -1.8
O=C1/C(=C/Nc2ccc3c(c2)OCO3)CCc2ccccc21 | 74.8* | 24.7 | 34.6 | 0.3 | 0.1
COc1ccccc1/C=N/Nc1nncc2ccccc12 | -8.5 | -2.3 | -5.8 | 1.1 | 3.5
CCCC[n+]1c(C)sc2ccc(C)cc21 | 66.5* | 3.8 | -0.1 | 0.3 | 0.3
SMILES | Diaphorase inh | ATG4B inh | HKDC1 inh | Diaph act CS | CTSL1 counter
COC(=O)C(Cc1cccc(C)n1)(c1ccccc1)c1ccccc1 | x | -11.0 | -0.4 | x | x
CCN(C[C@H]1N[C@@](CC)(C(=O)OC)[C@H]2C(=O)N(Cc3ccccc3)C(=O)[C@@H]12)C(=O)Nc1ccc(Cl)cc1 | x | -6.6 | -2.8 | x | x
CCN(c1ccccc1)c1nc(C#N)nc(N(CC)c2ccccc2)n1 | x | -2.2 | 18.0 | x | 29.6*
COc1ccc(C(NC(C)=O)c2cc(Cl)c3cccnc3c2O)cc1OC (stereo not given) | 66.5* | -10.3 | -22.1 | 0.3 | 1.1
N#Cc1c(NC(=O)CSc2nnc(-c3ccco3)n2-c2ccccc2)sc2c1CCC2 | 0.0 | 12.7 | -5.4 | 1 | 5.3
Cc1ccc2c(c1)N(CC(=O)N1CCCCC1c1cccnc1)C(=O)CO2 (stereo not given) | 11.7 | -1.4 | 1.8 | 0.9 | 18.2*
CC(C)c1nc2sc3c(=O)[nH]c(=S)[nH]c3c2c2c1CCC2 | 85.1* | x | x | 0.1 | x
COc1ccc(OC)c(C2CC(=O)N3CN(c4ccccc4)CSC3=C2C#N)c1 (stereo not given) | 37.6 | -5.8 | 12.1 | 0.6 | 3.5
Cc1ccc(/C=C(\NC(=O)c2ccccc2)C(=O)OCc2ccccc2)cc1 | 7.2 | -5.2 | -6.1 | 0.9 | 21.6*
CCOC(=O)C1C(=O)C(=O)N(Cc2ccccc2)C1C(=O)OCC (stereo not given) | x | -2.4 | -3.4 | x | x
O=C(CCCN1C(=O)C2CCCCN2C1=O)N1CCN(c2ccc([N+](=O)[O-])cc2)CC1 (stereo not given) | 23.6 | 5.9 | -0.6 | 0.8 | 20.4*
CCCCn1c(N)c(C(=S)NC(=O)CC(C)C)c(=O)n(C)c1=O | 58.7* | -4.9 | -0.5 | 0.4 | x
C#CCN1C(=O)C(O)(CC(=O)/C=C/C=C/c2ccccc2)c2ccccc21 (stereo not given) | 14.6 | -3.6 | 0.2 | 0.9 | 38.5*
COc1ccccc1OCC(=O)Nn1c(=S)[nH]c2ncccc2c1=O | 2.8 | -1.5 | -6.4 | 1 | -3.6
COC(=O)Nc1ccccc1C(=O)N1CCCCC1 | -13.1 | -7.7 | -1.9 | 1.1 | -0.2
O=c1c2cn[nH]c2[nH]c(=S)n1-c1ccccc1 | 60.6* | -6.5 | -1.9 | 0.4 | -1.9
CC(C)C(=O)NC(=S)/C=C1/N(C)c2ccccc2C1(C)C | -2.6 | 4.0 | -5.8 | 1 | 5.3
Cc1ccc(NC(=O)CCC(=O)OCC(=O)c2ccc(Oc3ccc([N+](=O)[O-])cc3)cc2)cc1C | 18.9 | -11.8 | -2.7 | 0.8 | -19.5
O=C(/C=C/c1ccco1)Nc1cccc2cccnc12 | 63.3* | 7.4 | 21.1 | 0.4 | 4.7
O=C1C2C3C=CC(CC3)C2C(=O)N1c1ccc(Br)cc1[N+](=O)[O-] (stereo not given) | x | 9.0 | -3.5 | x | -0.5
CC(OC(=O)c1ccccc1NCCO)C(=O)NC1CCCCC1C (stereo not given) | x | 3.4 | 4.1 | x | 0.0
CN(C(=O)CCc1nc(-c2ccccc2F)no1)c1ccccc1 | 14.0 | 2.5 | -3.2 | 0.9 | 36.8*
CCOc1ccc(C(C)NC(=O)c2ccc3c(c2)NC(=O)C(C)S3)cc1OCC (stereo not given) | x | -5.8 | -4.4 | x | x
CC(C)CC(NC(=O)C(COCc1ccccc1)NC(=O)OC(C)(C)C)C(=O)NN (stereo not given) | 3.7 | -10.3 | -4.5 | 1 | 17.8*
COc1ccc(OC)c(Nc2nc(=O)c3cccnc3s2)c1 | 65.3* | 4.1 | 7.8 | 0.3 | x
CC1(C)CC(=O)C2=C(C1)c1c(ccc3ccccc13)NC2c1ccc(Br)o1 (stereo not given) | 22.8 | -8.0 | 6.8 | 0.8 | 57.2*
CN(C)c1ccc(/C=C/c2ccc3c4ccccc4ccc3[n+]2-c2ccccc2)cc1 | 68.1* | 35.5 | 26.2 | 0.3 | x
